Experimental data from ChEMBL document CHEMBL1135581, “Novel selective PDE4 inhibitors. 3. In vivo antiinflammatory activity of a new series of N-substituted cis-tetra- and cis-hexahydrophthalazinones” (J Med Chem, 2002).

Legend:
[1] = target: Phosphodiesterase 4 (Homo sapiens, UniProt P27815+Q08499+Q07343+Q08493); assay: Inhibitory concentration against phosphodiesterase 4 (PDE4) in cytosol of human neutrophils; type: protein assay
[2] = tested on: Mus musculus; assay: Percent inhibition of arachidonic acid (AA) […], induced mouse ear edema after pretreatment at a concentration of 30 umol/kg (po); type: functional
How it was run: (§1)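 Female NMRI mice, 25–32 g, n = 8 per group. Compound in water (pH 6.5–7) given by gavage at 30 μmol/kg, 1 h before 3 mg arachidonic acid in 10 μL acetone applied to the right ear.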

[3] = Inhibition of LPS-stimulated tumor necrosis factor-alpha release by human whole blood; type: functional
How it was run: (§2)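 Heparinized venous human whole blood (8 U/mL) from healthy volunteers, preincubated 15 min at 37 °C with compound (0.001–10 μM final, 0.1% DMSO). Then stimulated with LPS (1 μg/mL final) for 4 h at 37 °C. Plasma TNFα measured by nonisotopic immunoassay. IC30 from concentration–inhibition curves by nonlinear regression. Means of two independent determinations in triplicate.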

[4] = Inhibition of LPS-stimulated Tumor necrosis factor alpha release by human whole blood; type: functional; how it was run: as §2
[5] = tested on: Mus musculus; assay: Percent inhibition of arachidonic acid induced mouse ear edema after 1 hr pretreatment with 30 uM/kg peroral dose; type: functional; how it was run: as §1
[6] = Inhibition of N-formyl-methionyl-leucyl-phenylalanine (fMLP)-stimulated production of reactive oxygen species (ROS) in human PMNL by 35% of control; type: functional
How it was run: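 PMNL isolated from citrated human blood (dextran sedimentation, ficoll, hypotonic lysis), 1.25 × 10^7 cells/mL. Buffer: HEPES saline with Mg/Ca, glucose, BSA, 10 μM luminol, 4 μM microperoxidase. […] IC35 by nonlinear regression. Two independent determinations in triplicate.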

Row | Compound | Log IC50 [1] | inhibition in vivo at 30 µmol/kg [2] | also measured
1 | COc1ccc(C2=NN(C3CCCCCC3)C(=O)C3CCCCC23)c2c1OC1(CCCC1)C2 (centres undefined) | -9.2 | 29% | 
2 | COc1ccc(C2=NN(CC3CC3)C(=O)C3CC=CCC23)cc1OC (centres undefined) | -8.1 | 15% | 
3 | COc1ccc(C2=NN(C3CCSCC3)C(=O)C3CC=CCC23)cc1OC (centres undefined) | -8.9 |  | 
4 | COc1ccc(C2=NN(C3CCCCCC3)C(=O)C3CC=CCC23)c2c1OC(C)(C)C2 (centres undefined) |  | 54% | pIC30 [3]: 7.05
5 | COc1ccc(C2=NN(C3CCOCC3)C(=O)C3CC=CCC23)cc1OC (centres undefined) | -8.9 | 2% | 
6 | COc1ccc(C2=NN(C3CCCCCC3)C(=O)C3CCCCC23)cc1OC (centres undefined) | -8.6 | 18% | pIC30 [4]: 7.3
7 | COc1ccc(C2=NN(C3CCCCCCC3)C(=O)C3CC=CCC23)cc1OC (centres undefined) | -9.3 | 30% | 
8 | COc1ccc([C@@H]2CNC(=O)C2)cc1OC1CCCC1 [(-)-ROLIPRAM] |  |  | Inhibition [5]: 55%
9 | COc1ccc(C2=NN(CCCCn3ccnc3)C(=O)C3CCCCC23)cc1OC (centres undefined) | -8 | 39% | 
10 | COc1ccc(C2=NN(C(C)(C)C)C(=O)C3CCCCC23)cc1OC (centres undefined) | -7.9 |  | 
11 | COc1ccc(C2=NN(C3Cc4ccccc4C3)C(=O)C3CC=CCC23)cc1OC (centres undefined) | -9.1 |  | 
12 | COc1ccc(C2=NN(CCCCN(C)C)C(=O)C3CCCCC23)cc1OC (centres undefined) | -7 |  | 
13 | COc1ccc(C2=NN(CCCCCCCC(=O)O)C(=O)C3CCCCC23)cc1OC (centres undefined) | -7.6 |  | Inhibition [5]: 13%
14 | COc1ccc(C2=NN(C3CCCCC3)C(=O)C3CC=CCC23)cc1OC (centres undefined) | -9.2 | 13% | 
15 | COc1ccc(C2=NN(CCCCCCN(C)C)C(=O)C3CCCCC23)cc1OC (centres undefined) | -7 |  | 
16 | COc1ccc(C2=NN(C3CCCC3)C(=O)C3CC=CCC23)cc1OC (centres undefined) | -9.3 | 19% | 
17 | COc1ccc([C@]2(C#N)CC[C@@H](C(=O)O)CC2)cc1OC1CCCC1 [CILOMILAST] |  | 33% | pIC30 [3]: 4.89; pIC35 [6]: 7.04
18 | COc1ccc(C2=NN(CCCCCC(=O)[O-])C(=O)C3CCCCC23)cc1OC.[Na+] (centres undefined) | -7.5 | 18% | 
19 | COc1ccc(C2=NN(CCCCCCN)C(=O)C3CCCCC23)cc1OC (centres undefined) | -7.1 |  | 
20 | COc1ccc(C2=NN(C3CCCCCC3)C(=O)C3CC=CCC23)c2c1OC1(CCCC1)C2 (centres undefined) |  | 49% | 
21 | COc1ccc([C@H](Cc2ccncc2)c2ccccc2)cc1OC1CCCC1 [CDP840] |  | 48% | pIC30 [3]: 4.82; pIC35 [6]: 7.2
22 | COc1ccc(C2=NN(C3CCCC3)C(=O)C3CCCCC23)cc1OC (centres undefined) | -8.4 |  | 
23 | COc1ccc(C2=NN(C(C)C)C(=O)C3CC=CCC23)cc1OC (centres undefined) | -8.9 | 15% | 
24 | COc1ccc(C2=NN(C3C4CC5CC(C4)CC3C5)C(=O)C3CC=CCC23)cc1OC (centres undefined) | -9.4 | 51% | pIC30 [3]: 7.22; pIC35 [6]: 6.3
25 | COc1ccc(C2=NN(C3CCCCCC3)C(=O)C3CC=CCC23)cc1OC (centres undefined) |  | 59% | pIC30 [3]: 7.05; pIC35 [6]: 6.82

The next lines start with results.

Row | Log IC50 [1] | Compound | inhibition in vivo at 30 µmol/kg [2] | also measured
26 | -7.9 | COC(=O)c1ccc(CN2N=C(c3ccc(OC)c(OC)c3)C3CCCCC3C2=O)cc1 (centres undefined) |  | 
27 | -5.7 | COc1ccc(C2=NN(CC(=O)O)C(=O)C3CCCCC23)cc1OC (centres undefined) |  | 
28 | -7.6 | COc1ccc(C2=NN(Cc3cccnc3)C(=O)C3CCCCC23)cc1OC (centres undefined) |  | 
29 | -8 | COc1ccc(C2=NN(Cc3ccc(O)cc3)C(=O)C3CCCCC23)cc1OC (centres undefined) |  | 
30 | -7.6 | C=CCN1N=C(c2ccc(OC)c(OC)c2)C2CCCCC2C1=O (centres undefined) |  | 
31 | -8.6 | COc1ccc(C2=NN(C(C)C)C(=O)C3CCCCC23)cc1OC (centres undefined) | 14% | 
32 | -7.8 | COc1ccc(C2=NN(Cc3ccncc3)C(=O)C3CCCCC23)cc1OC (centres undefined) | 29% | 
33 | -7.5 | COc1ccc(C2=NN(CCCO)C(=O)C3CCCCC23)cc1OC (centres undefined) |  | 
34 | -7.6 | COc1cc(CN2N=C(c3ccc(OC)c(OC)c3)C3CCCCC3C2=O)cc(OC)c1 (centres undefined) |  | 
35 | -7.2 | CCOC(=O)CN1N=C(c2ccc(OC)c(OC)c2)C2CCCCC2C1=O (centres undefined) |  | 
36 | -7.4 | CCN1N=C(c2ccc(OC)c(OC)c2)C2CCCCC2C1=O (centres undefined) |  | 
37 | -6.8 | COc1ccc(C2=NN(C)C(=O)C3CCCCC23)cc1OC (centres undefined) |  | 
38 | -7.9 | COc1ccc(C2=NN(CCCOc3ccccc3)C(=O)C3CCCCC23)cc1OC (centres undefined) |  | 
39 | -8 | COc1ccc(C2=NN(CC(=O)c3ccccc3)C(=O)C3CCCCC23)cc1OC (centres undefined) |  | 
40 | -6.8 | COc1ccc(C2=NN(CCO)C(=O)C3CCCCC23)cc1OC (centres undefined) |  | 
41 | -7.8 | CCCN1N=C(c2ccc(OC)c(OC)c2)C2CCCCC2C1=O (centres undefined) |  | 

Row | Log IC50 [1] | Compound | inhibition in vivo at 30 µmol/kg [2] | also measured
42 | -7.6 | COc1ccc(C2=NN(CCc3ccccc3)C(=O)C3CCCCC23)cc1OC (centres undefined) |  | 
43 | -6.3 | COc1ccc(C2=NN(CCn3ccnc3)C(=O)C3CCCCC23)cc1OC (centres undefined) |  | 
44 | -7.3 | COc1ccc(C2=NN(Cc3ccc(C(=O)O)cc3)C(=O)C3CCCCC23)cc1OC (centres undefined) | 27% | 
45 | -7.6 | COc1ccc(C2=NN(Cc3ccccn3)C(=O)C3CCCCC23)cc1OC (centres undefined) |  | 
46 | -7.2 | COc1ccc(C2=NN(CC#N)C(=O)C3CCCCC23)cc1OC (centres undefined) |  | 
47 | -7.7 | COc1ccccc1CN1N=C(c2ccc(OC)c(OC)c2)C2CCCCC2C1=O (centres undefined) |  | 
48 | -6.5 | COc1ccc(C2=NN(CCN(C)C)C(=O)C3CCCCC23)cc1OC (centres undefined) |  | 
49 | -8 | COc1ccc(C2=NN(Cc3cccc(O)c3)C(=O)C3CCCCC23)cc1OC (centres undefined) |  | 
50 | -8.2 | COc1ccc(CN2N=C(c3ccc(OC)c(OC)c3)C3CCCCC3C2=O)cc1 (centres undefined) | 13% | 
51 | -7.9 | COc1ccc(C2=NN(Cc3cccc(C(=O)O)c3)C(=O)C3CCCCC23)cc1OC (centres undefined) | 18% | 
52 | -7.6 | COc1ccc(C2=NN(c3ccccc3)C(=O)C3CCCCC23)cc1OC (centres undefined) |  | 
53 | -7.8 | COc1ccc(C2=NN(C/C=C/c3ccccc3)C(=O)C3CCCCC23)cc1OC (centres undefined) |  | 
54 | -8.5 | COc1cccc(CN2N=C(c3ccc(OC)c(OC)c3)C3CCCCC3C2=O)c1 (centres undefined) | 8% | 
55 | -7.4 | C#CCN1N=C(c2ccc(OC)c(OC)c2)C2CCCCC2C1=O (centres undefined) |  | 
56 | -8.1 | COc1ccc(C2=NN(Cc3ccccc3O)C(=O)C3CCCCC23)cc1OC (centres undefined) |  | 
